Measurements: paper PMC6467801 (Journal of medicinal chemistry, 2018)
Blank lines part the entries; values can stand above or below the compound they belong to.

Tests used:
[1] = tested on: cells; assay: Acute toxicity in cells; format: cell-based
[2] = biological target: T1, full length SHP2 (Homo sapiens, UniProt Q06124); assay: In vitro phosphatase activity assay, phospho-peptide substrate, Malachite Green; format: biochemical; conditions: for inhibition of SHP2 phosphatase activity (qualitative): phospho-peptide substrate
T1 sequence (Q06124 1-593): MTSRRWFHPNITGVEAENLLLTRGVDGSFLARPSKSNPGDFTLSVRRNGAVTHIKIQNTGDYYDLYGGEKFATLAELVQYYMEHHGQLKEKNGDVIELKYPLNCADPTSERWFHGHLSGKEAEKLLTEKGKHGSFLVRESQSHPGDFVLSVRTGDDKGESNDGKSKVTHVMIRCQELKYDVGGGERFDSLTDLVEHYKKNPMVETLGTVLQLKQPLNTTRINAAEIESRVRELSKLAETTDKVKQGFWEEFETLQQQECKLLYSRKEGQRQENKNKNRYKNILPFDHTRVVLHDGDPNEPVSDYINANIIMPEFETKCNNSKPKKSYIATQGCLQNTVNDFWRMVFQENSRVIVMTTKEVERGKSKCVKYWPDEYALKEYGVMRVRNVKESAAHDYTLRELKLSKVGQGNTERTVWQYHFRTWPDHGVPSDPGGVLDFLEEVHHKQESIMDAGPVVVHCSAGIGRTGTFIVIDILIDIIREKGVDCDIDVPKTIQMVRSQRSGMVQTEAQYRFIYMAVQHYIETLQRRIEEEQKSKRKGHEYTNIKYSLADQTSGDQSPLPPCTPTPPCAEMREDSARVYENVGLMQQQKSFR
Outline: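 Purified full-length SHP2 (0.1 μg) was preincubated with test compound for 30 min at room temperature in 25 mM Tris-HCl pH 7.4, 50 mM NaCl, 5 mM DTT, 2.5 mM EDTA. Phospho-peptide (also an N-SH2 activator) was added to 50 µM final and incubated 30 °C, 30 min. Freed phosphate was read by Malachite Green at OD620. Lineweaver-Burk used 0, 10, 20 μM; mean ± SD, three experiments.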

[3] = biological target: full length SHP1 (Homo sapiens, UniProt P29350); assay: In vitro phosphatase activity assay, phospho-peptide substrate, Malachite Green; format: biochemical; conditions: data not shown
Sequence of full length SHP1 (P29350 whole entry): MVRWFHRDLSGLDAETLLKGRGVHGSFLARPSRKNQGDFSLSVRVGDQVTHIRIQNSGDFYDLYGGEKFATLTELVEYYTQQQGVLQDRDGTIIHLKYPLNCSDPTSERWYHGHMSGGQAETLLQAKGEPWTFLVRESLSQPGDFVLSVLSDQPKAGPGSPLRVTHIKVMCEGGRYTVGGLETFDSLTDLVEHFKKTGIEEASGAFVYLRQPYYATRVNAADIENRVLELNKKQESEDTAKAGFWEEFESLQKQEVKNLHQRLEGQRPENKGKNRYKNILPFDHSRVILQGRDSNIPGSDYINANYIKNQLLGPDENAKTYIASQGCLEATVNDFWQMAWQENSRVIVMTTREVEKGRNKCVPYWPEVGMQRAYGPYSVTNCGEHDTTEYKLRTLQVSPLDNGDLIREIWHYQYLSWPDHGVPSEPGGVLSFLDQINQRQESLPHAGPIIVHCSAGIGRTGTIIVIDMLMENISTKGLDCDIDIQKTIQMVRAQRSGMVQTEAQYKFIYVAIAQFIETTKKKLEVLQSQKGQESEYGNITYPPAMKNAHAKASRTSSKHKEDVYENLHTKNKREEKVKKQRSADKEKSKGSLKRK

[4] = tested on: Ba/F3 cells; assay: IL-3-induced signaling, immunoblotting of p-Erk, p-Akt, p-Jak2, p-Stat5; format: cell-based, murine; conditions: 4 hours pretreatment, IL-3 2.0 ng/mL, dose-dependent
Outline: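 Ba/F3 cells were starved overnight in serum- and cytokine-free RPMI1640, given test compound for 4 h, then stimulated with IL-3 2 ng/mL. Stimulation was 10 min for the dose series, or a time course at 20 µM. Cells were lysed in RIPA with NaF, Na3VO4 and protease inhibitors. 50 μg protein per lane went through SDS-PAGE and phospho-antibody immunoblotting with ECL. Blots were reprobed for total proteins. Three independent experiments.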

[5] = tested on: myeloid blasts from JMML patients with the PTPN11 E76K/+ mutation; assay: Colony-forming unit assay, JMML patient cells; format: cell-based, human; conditions: GM-CSF 1.0 ng/mL, 14 days
[6] = tested on: mouse embryonic fibroblasts (WT, PTPN11 knockout, PTPN11 E76K/+); assay: MEF proliferation; format: cell-based; conditions: 6 μM
Outline: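 Ptpn11 fl/fl and +/+ MEFs were infected with adeno-Cre, then treated with test compound at 6 μM or DMSO. Growth was measured at 24, 48 and 72 h with the One Solution Cell Proliferation kit, and SHP2 loss was confirmed by immunoblot. Ptpn11 E76K/+ and +/+ MEFs at 6 μM were counted with the same kit. Three experiments; mean ± SD of triplicates from one representative.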

[7] = tested on: myeloid progenitors from PTPN11 E76K/+ mice; assay: Colony-forming unit assay, mouse bone marrow cells; format: cell-based; conditions: GM-CSF 1.0 ng/mL, 7 days, vs WT control cells
Outline: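 Bone marrow from Ptpn11E76K/+/Mx1-Cre+ and Ptpn11+/+/Mx1-Cre+ mice was plated at 2×10^4 cells/mL in 0.9% methylcellulose IMDM (30% FBS, glutamine, β-mercaptoethanol, GM-CSF 1.0 ng/mL) with graded test compound or DMSO. Cultures ran 7 days at 37 °C in 5% CO2. Myeloid colonies (CFU-GM, CFU-M) were counted and normalized to WT DMSO colonies. Mean ± SD of three independent experiments.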

[8] = tested on: H661 cells (PTPN11 N58S); assay: Lung cancer cell proliferation; format: cell-based, human; conditions: 48 hours, dose-dependent; more sensitive than H596
Outline: (§1)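 Human lung cancer H661 (PTPN11 N58S/+) and H596 (WT PTPN11) cells were exposed to graded test compound for 48 hours, with DMSO controls. Cell number was measured by One Solution Cell Proliferation Assay kit. Three experiments; mean ± SD of triplicates from one representative experiment.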

[9] = biological target: T2, His-tagged SHP2 (Homo sapiens, UniProt Q06124); assay: Thermal shift assay; format: binding; conditions: 5, 10, 60 µM
T2 sequence (Q06124 1-593): T1 sequence (Q06124 1-593)
Outline: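 His-tagged SHP2 (1 µg) in 50 mM Tris-HCl pH 8.0, 500 mM NaCl, 50 mM imidazole was mixed with 5x Sypro Orange stock, 20 µl reaction. Test compound in DMSO was added to 5, 10 or 60 µM final; 1% DMSO served as control. Samples were heated 22–95 °C in 1 °C steps every 50 sec, and Tm was taken from melting curves. Mean ± SD of three independent experiments.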

[10] = tested on: H596 cells (WT PTPN11); assay: Lung cancer cell proliferation; format: cell-based, human; conditions: 48 hours, dose-dependent
Outline: as §1

[11] = tested on: SHP2 (full length WT, E76K, PTP domain); assay: Phosphatase assay with pNPP as the substrate; format: biochemical; conditions: 1 at 10 μM; any form of SHP2 protein
Outline: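 SHP2 enzyme (0.1 μg; full-length WT, E76K or PTP domain) was incubated with test compound for 15 min at 37 °C in 25 mM Tris-HCl pH 7.4, 50 mM NaCl, 5 mM DTT, 2.5 mM EDTA. pNPP was added to 0.9 mg/ml final and incubated a further 15 min at 37 °C. Read-out was OD405. Three independent experiments.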

[12] = tested on: H661 cells; assay: Cell cycle analysis, propidium iodide staining and FACS; format: cell-based, human; conditions: 10 and 20 μM, 24 hours
Outline: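 H661 cells (PTPN11 N58S/+) were treated with test compound at 0, 10 or 20 μM, stained with propidium iodide and analysed by FACS. Profiles are representative of three independent experiments.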

[13] = biological target: T3, full length WT SHP2 GST-fusion protein (Homo sapiens, UniProt Q06124); assay: Fluorescence titration; format: binding; conditions: SHP2 3.0 µM, dose-dependent
T3 sequence (Q06124 1-593): T1 sequence (Q06124 1-593)
Outline: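 GST-fusion full-length WT SHP2 was held at 3.0 μM in 20 mM Tris-HCl, pH 7.5, and titrated with rising test compound. Excitation was 295 nm and emission was read 360–500 nm. Inhibitor-alone fluorescence was subtracted. Relative intensity was plotted against log molar concentration. Three independent experiments; mean ± SD of triplicates from one representative run.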

[14] = tested on: Ba/F3 cells; assay: IL-3 dependent cell proliferation; format: cell-based, murine; conditions: IL-3 1.0 ng/mL, 48 hours
Outline: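 Cell numbers were read 48 hours after treatment with the One Solution Cell Proliferation Assay kit. Three experiments; mean ± SD of triplicates from one representative experiment.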

Structure (SMILES): CCOc1cc(O)c(C(=O)/C=C/c2ccc(Cl)cc2Cl)cc1CN1CCCCC1 [LY1]
toxicity in cells [1]: acute toxicity in cells

Structure (SMILES): CCOc1cc(O)c(C(=O)/C=C/c2ccc(Cl)cc2Cl)cc1CN1C[C@@H](O)C[C@@H]1C(C)=O [LY7]
toxicity in cells [1]: acute toxicity in cells

Further lines, with some results ahead:

inhibition of SHP2 phosphatase activity (qualitative) [2]: good effects on SHP2
Structure (SMILES): CCOc1cc(O)c(C(=O)/C=C/c2ccc(Cl)cc2Cl)cc1CN(CC)CC [LY3]
inhibition of SHP1 relative to SHP2 (qualitative) [3]: inhibited the SHP1 phosphatase to a similar extent

inhibition of SHP2 phosphatase activity (qualitative) [2]: good effects on SHP2
Structure (SMILES): CCOc1cc(O)c(C(=O)/C=C/c2ccc(Cl)cc2Cl)cc1CN1CCNCC1C (stereo not drawn) [LY5]
inhibition of SHP1 relative to SHP2 (qualitative) [3]: inhibited the SHP1 phosphatase to a similar extent

shift in melting temperature (Tm) [9]: dose-dependent right shifts
type of inhibition (Lineweaver-Burk plot) ([2]; 0, 10, 20 μM, Vmax decreased, Km increased): mixed type inhibitor
inhibitory function in presence of Triton X-100 ([2]; 0.001% Triton X-100 in assay buffer): not decreased
inhibition of SHP2 in presence of Triton X-100 ([2]; 0.01% Triton X-100): diminished
1/SHP2 binding after extensive washing of enzyme-inhibitor complex ([2]; washing): stable
effect on capability of SHP2 to dephosphorylate pNPP [11]: did not affect
quenching of SHP2 fluorescence [13]: strong quenching
Structure (SMILES): CCOc1cc(O)c(C(=O)/C=C/c2ccc(Cl)cc2Cl)cc1CN1CCC=C(n2c(=O)[nH]c3ccccc32)C1 [compound 1, (E)-1-(1-(5-(3-(2,4-dichlorophenyl)acryloyl)-2-ethoxy-4-hydroxybenzyl)-1,2,5,6-tetrahydropyridin-3-yl)-1H-benzo[d]imidazol-2(3H)-one]
IL-3-induced activation (phosphorylation) of Erk, Akt, Jak2, Stat5 [4]: inhibited
colony formation of JMML myeloid blasts [5]: exquisitely sensitive
cell growth of PTPN11 E76K/+ MEFs [6]: significantly decreased cell growth
proliferation of WT MEFs ([6]; 24, 48, 72 hours): markedly decreased
proliferation of PTPN11-depleted MEFs ([6]; PTPN11 knockout): did not show a significant effect
inhibition of colony-forming capability of SHP2 E76K-expressing progenitors [7]: much more sensitive than control cells
proliferation of H661 cells [8]: inhibited proliferation
inhibition of SHP2 phosphatase activity (qualitative) [2]: most active compound among the remaining compounds
proliferation of H596 cells [10]: inhibited proliferation
cell cycle change [12]: pronounced G2/M arrest
cell growth [14]: significantly suppressed cell growth
